Measured values taken from ChEMBL document CHEMBL5303300, “EUbOPEN Chemogenomics Library - Multiplex” (2023).
Values joined by “and” are separate entries in the source; they are usually repeats but may differ in a detail not shown here. Equal values may be shown once.

Experiments:
Type in all cases: toxicity, cell-based
[1] = system: HEK-293T; assay: Multiplex assay against HEK293T; conditions: human, number of replicates 2
How it was run: (§1)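 Tubulin, mitochondrial-mass and membrane-permeability phenotypes are per cents of healthy-nucleus cells. Cells were gated by CellPathfinder machine learning into Hoechst high-intensity objects or normal cells, normal cells into healthy, pyknosed or fragmented nuclei, and pyknosed cells into mitotic or apoptotic. Before that, live cells stained at seeding with Hoechst33342, BioTracker Green Microtubule Cytoskeleton Dye, MitoTracker Red and Annexin V Alexa Fluor 680 were imaged on a CQ1 microscope at 37°C and 5% CO2 after compound addition.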

[2] = system: U2OS; assay: Multiplex assay against U2OS; conditions: human, number of replicates 2; how it was run: as §1
[3] = system: Fibroblast; assay: Multiplex assay against human fibroblast; conditions: number of replicates 2; how it was run: as §1
[4] = 12 h, 1 µM, compound concentration 1 uM
[5] = 12 h, 10 µM, compound concentration 10 uM
[6] = 24 h, 1 µM, compound concentration 1 uM
[7] = 24 h, 10 µM, compound concentration 10 uM
[8] = 48 h, 1 µM, compound concentration 1 uM
[9] = 48 h, 10 µM, compound concentration 10 uM

CS(=O)(=O)c1ccc(C(=O)Nc2cccc(COc3ccc(Br)cc3CN3CC[C@@H](O)C3)c2)c(Cl)c1.O=CO
Population Apoptotic (%) [1, 4]: 57% and 47% | Population Healthy Nuclei (%) [1, 4]: 78% and 79% | Population Mitotic Cells (%) [1, 4]: 42% and 52% | Total Cell Count [1, 4]: 501 and 560 | Population Apoptotic (%) [1, 5]: 44% and 57% | Population Healthy Nuclei (%) [1, 5]: 87% and 85% | Population Mitotic Cells (%) [1, 5]: 55% and 42% | Total Cell Count [1, 5]: 619 and 489 | Population Apoptotic (%) [1, 6]: 54% and 48% | Population Healthy Nuclei (%) [1, 6]: 84% and 83% | Population Mitotic Cells (%) [1, 6]: 45% and 51% | Total Cell Count [1, 6]: 735 and 812 | Population Apoptotic (%) [1, 7]: 50% and 66% | Population Healthy Nuclei (%) [1, 7]: 85% and 84% | Population Mitotic Cells (%) [1, 7]: 50% and 33% | Total Cell Count [1, 7]: 658 and 521 | Population Apoptotic (%) [1, 8]: 30% and 25% | Population Healthy Nuclei (%) [1, 8]: 85% | Population Mitotic Cells (%) [1, 8]: 69% and 75% | Total Cell Count [1, 8]: 1702 and 1674 | Population Apoptotic (%) [1, 9]: 40% and 59% | Population Healthy Nuclei (%) [1, 9]: 85% | Population Mitotic Cells (%) [1, 9]: 60% and 40% | Total Cell Count [1, 9]: 998 and 697 | Population Apoptotic (%) [2, 4]: 60% and 71% | Population Healthy Nuclei (%) [2, 4]: 80% | Population Hoechst High Intensity Objects (%) [2, 4]: 0% | Population Mitotic Cells (%) [2, 4]: 40% and 28% | Population Normal (%) [2, 4]: 100% | Population Pyknosed Nuclei (%) [2, 4]: 9% | Population Apoptotic (%) [2, 5]: 55% and 54% | Population Healthy Nuclei (%) [2, 5]: 65% and 80% | Population Hoechst High Intensity Objects (%) [2, 5]: 0% | Population Mitotic Cells (%) [2, 5]: 44% and 45% | Population Normal (%) [2, 5]: 100% | Population Pyknosed Nuclei (%) [2, 5]: 20% and 15% | Population Apoptotic (%) [2, 6]: 54% and 59% | Population Healthy Nuclei (%) [2, 6]: 59% and 86% | Population Hoechst High Intensity Objects (%) [2, 6]: 0% | Population Mitotic Cells (%) [2, 6]: 45% and 40% | Population Normal (%) [2, 6]: 100% | Population Apoptotic (%) [2, 7]: 60% and 72% | Population Healthy Nuclei (%) [2, 7]: 59% and 65% | Population Hoechst High Intensity Objects (%) [2, 7]: 0% | Population Mitotic Cells (%) [2, 7]: 40% and 27% | Population Normal (%) [2, 7]: 100% | Population Pyknosed Nuclei (%) [2, 7]: 31% | Population Apoptotic (%) [2, 8]: 60% and 87% | Population Healthy Nuclei (%) [2, 8]: 64% and 82% | Population Hoechst High Intensity Objects (%) [2, 8]: 0% | Population Normal (%) [2, 8]: 100% | Population Pyknosed Nuclei (%) [2, 8]: 15% | Population Apoptotic (%) [2, 9]: 76% and 88% | Population Healthy Nuclei (%) [2, 9]: 47% and 57% | Population Hoechst High Intensity Objects (%) [2, 9]: 0% and 1% | Population Mitotic Cells (%) [2, 9]: 23% and 11% | Population Normal (%) [2, 9]: 100% | Population Pyknosed Nuclei (%) [2, 9]: 33% | Population Apoptotic (%) [3, 4]: 41% and 38% | Population Fragmented Nuclei (%) [3, 4]: 8% | Population Healthy Nuclei (%) [3, 4]: 61% and 73% | Population Hoechst High Intensity Objects (%) [3, 4]: 0% | Population Mitotic Cells (%) [3, 4]: 58% and 61% | Population Normal (%) [3, 4]: 100% | Population Pyknosed Nuclei (%) [3, 4]: 18% | Total Cell Count [3, 4]: 146 and 167 | Population Apoptotic (%) [3, 5]: 50% and 40% | Population Fragmented Nuclei (%) [3, 5]: 18% and 16% | Population Healthy Nuclei (%) [3, 5]: 55% and 61% | Population Hoechst High Intensity Objects (%) [3, 5]: 0% | Population Mitotic Cells (%) [3, 5]: 49% and 59% | Population Normal (%) [3, 5]: 100% | Population Pyknosed Nuclei (%) [3, 5]: 25% and 22% | Total Cell Count [3, 5]: 224 and 280 | Population Apoptotic (%) [3, 6]: 60% and 46% | Population Fragmented Nuclei (%) [3, 6]: 14% and 15% | Population Healthy Nuclei (%) [3, 6]: 63% and 67% | Population Hoechst High Intensity Objects (%) [3, 6]: 0% | Population Mitotic Cells (%) [3, 6]: 40% and 53% | Population Normal (%) [3, 6]: 100% | Population Pyknosed Nuclei (%) [3, 6]: 22% and 17% | Total Cell Count [3, 6]: 156 and 186 | Population Apoptotic (%) [3, 7]: 72% and 79% | Population Fragmented Nuclei (%) [3, 7]: 28% and 23% | Population Healthy Nuclei (%) [3, 7]: 52% and 63% | Population Hoechst High Intensity Objects (%) [3, 7]: 1% and 0% | Population Mitotic Cells (%) [3, 7]: 27% and 20% | Population Pyknosed Nuclei (%) [3, 7]: 18% and 13% | Total Cell Count [3, 7]: 262 and 331 | Population Apoptotic (%) [3, 8]: 71% and 57% | Population Fragmented Nuclei (%) [3, 8]: 18% and 16% | Population Healthy Nuclei (%) [3, 8]: 62% and 67% | Population Hoechst High Intensity Objects (%) [3, 8]: 0% | Population Mitotic Cells (%) [3, 8]: 28% and 42% | Population Normal (%) [3, 8]: 100% | Population Pyknosed Nuclei (%) [3, 8]: 18% and 15% | Total Cell Count [3, 8]: 154 and 164 | Population Apoptotic (%) [3, 9]: 84% and 82% | Population Fragmented Nuclei (%) [3, 9]: 32% and 30% | Population Healthy Nuclei (%) [3, 9]: 56% and 58% | Population Hoechst High Intensity Objects (%) [3, 9]: 1% and 0% | Population Mitotic Cells (%) [3, 9]: 15% and 17% | Population Normal (%) [3, 9]: 100% | Population Pyknosed Nuclei (%) [3, 9]: 10% | Total Cell Count [3, 9]: 300 and 395
